Results gathered from unrelated publications.
Protocols differ between the studies behind these lines.
MC3R: Melanocortin receptor 3 (MC3R, Homo sapiens, UniProt P41968)
TYK2 JH1: Non-receptor tyrosine-protein kinase TYK2, JH1 (TYK2, Homo sapiens, UniProt P29597)
TAOK1: Serine/threonine-protein kinase TAO1 (TAOK1, Homo sapiens, UniProt Q7L7X3)

| Compound | target | assay | system | setting | quantity | result |
| --- | --- | --- | --- | --- | --- | --- |
| CCCC[C@H](NC(C)=O)C(=O)N[C@@H](C)C(=O)N[C@@H](Cc1c[nH]cn1)C(=O)N[C@@H](Cc1ccccc1)C(=O)N[C@@H](CCCNC(=N)N)C(=O)N[C@H](Cc1c[nH]c2ccccc12)C(=O)N[C@@H](CC(=O)O)C(=O)N[C@@H](CCCNC(=N)N)C(=O)N[C@@H](Cc1ccccc1)C(=O)N[C@@H](C(=O)N1CCC[C@@H]1C(N)=O)C(C)C | MC3R | cAMP, agonist | CHO-K1 |  | Emax | 100% |
| C1=C/COCc2cc(ccc2OCCN2CCCC2)Nc2nccc(n2)-c2cccc(c2)COC/1 | TYK2 JH1 | cell-free assay |  | 0.1 µM | remaining signal | 52% |
| COc1ccc2oc(-c3ccc4nc(N)oc4c3)c/c(=N\c3ccccc3NC(=O)CCN)c2c1 | Cyclin-dependent kinase 6, with cyclin D3 (CDK6, Homo sapiens, UniProt Q00534) | binding |  | 1 µM | remaining binding | 98% |
| C#Cc1cc(-c2cc(Nc3nc(N[C@@H](C)c4ccc(F)cn4)ncc3Cl)n[nH]2)ccc1C=O | Non-receptor tyrosine-protein kinase TYK2 (TYK2, Homo sapiens, UniProt P29597) | enzyme activity, inhibitor |  | 0.2 µM | inhibition | 67.2% |
| CCCCC(=O)Nc1ccc(-c2ccc3ncn(CCC)c(=O)c3c2)cn1 | Proto-oncogene tyrosine-protein kinase ROS (ROS1, Homo sapiens, UniProt P08922) | binding, competition with immobilised ligand |  | 0.5 µM | remaining binding | 89% |
| CNS(=O)(=O)c1ccc(Nc2ncc(C(F)(F)F)c(N3CCC[C@](C)(O)C3)n2)c(C)c1 | TAOK1 | binding, competition with immobilised ligand |  | 1 µM | remaining binding | 5.3% |
| NC/C(=C\F)COc1cccc(Cn2c(=S)[nH]c(=O)c3[nH]cnc32)c1 | Neuropeptide Y receptor type 1 (NPY1R, Homo sapiens, UniProt P25929) | ligand displacement, radioligand |  | 10 µM | inhibition | < 50% |
| N#Cc1ccc(NC(=O)Nc2ccccc2)cc1 | TYK2 JH1 | cell-free assay, competition with immobilised ligand |  | 25 µM | remaining binding | 99% |
| CCN1/C(=C/C(C)=O)Sc2ccc(F)cc21 | Adenosine receptor A3 (ADORA3, Homo sapiens, UniProt P0DMS8) | ligand displacement, radioligand |  | 10 µM | inhibition | 12.4% |
| CC(=O)N[C@@H](CCCNC(=N)N)C(=O)N[C@H]1CSSC[C@@H](C(N)=O)NC(=O)[C@H](Cc2c[nH]c3ccccc23)NC(=O)[C@H](CCCNC(=N)N)NC(=O)[C@@H](Cc2ccccc2)NC(=O)[C@H](Cc2c[nH]cn2)NC(=O)[C@@H](C)NC1=O | MC3R | cAMP, agonist | CHO-K1 |  | Emax | 88% |
| Cc1cc2c(C(N)=O)c(N)n(-c3c(C)ccc(O)c3C)c2nc1C | Serine/threonine-protein kinase B-raf (BRAF, Homo sapiens, UniProt P15056) | enzyme activity, inhibitor, ADP detection |  | 10 µM | inhibition | 100% |
| CC(=O)N[C@H](CCCNC(=N)N)C(=O)N[C@H]1CSSC[C@@H](C(N)=O)NC(=O)[C@H](Cc2c[nH]c3ccccc23)NC(=O)[C@H](CCCNC(=N)N)NC(=O)[C@@H](Cc2ccccc2)NC(=O)[C@H](Cc2c[nH]cn2)NC(=O)[C@H](CCC(=O)O)NC1=O | MC3R | cAMP, agonist | CHO-K1 |  | Emax | 91% |
| Cc1cc(O)c(-c2ccc([C@@H](C)CN(C)C)cc2)c2c1[nH]c(=O)c1sccc12 | Cyclin-dependent kinase 6 (CDK6, Homo sapiens, UniProt Q00534) | enzyme activity, inhibitor |  | 0.1 µM | inhibition | 1.19% |
| Cc1cc(S(=O)(=O)N[C@H]2CC[C@H](CN3CCN(c4ccc(C5CCC(=O)NC5=O)cc4F)CC3)CC2)ccc1Nc1ncc(C(F)(F)F)c(N2CCC[C@](C)(O)C2)n1 (some centres unmarked) | TAOK1 | binding, competition with immobilised ligand |  | 1 µM | remaining binding | 72% |
